# Most compounds without a hit are left out; they make up all but 1.5% or so of the library.
# APJ antagonist: antagonists of human apelin receptor APJ, primary screen, CHO-K1 cells, beta-arrestin complementation, luminescence; P35414; inhibition, % at 20 µM; actives 0.32% (n = 330,000); AID 2521, 2010;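 active = inhibition above about 40% at 20 µM, limit read from the data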;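 also: cells challenged with 10 nM apelin-13 agonist together with compound; plate controls were apelin-13 plus DMSO wells for no effect and DMSO wells lacking apelin-13 for full effect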
# hiPSC survival: enhancers of single-cell hiPSC survival, primary screen, ATPlite luminescence | actives 0.044% (n = 360,000) | survival enhancement, % at 20 µM | 100% = ROCK inhibitor wells, 0% = DMSO; in the data active = survival enhancement above about 18%;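 also: cells exposed to compounds for 16 hours before the ATP read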
# EBI2 antag: EBI2 receptor antagonists, beta-arrestin recruitment, primary screen, cell-based, luminescence, 7a,25-OHC stimulation, uHTS. 7a,25-OHC stimulated. AID 651636, 2012. G-protein coupled receptor 183 (Homo sapiens), P32249. actives 0.81% (n = 360,000). inhibition, % at 5 µM; in the data active = inhibition above about 38%;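 also: enzyme fragment complementation signal reports receptor beta-arrestin coupling in cells; 0% = agonist plus DMSO wells and 100% = wells without agonist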
# Target sequence (P32249 whole entry, looked up, the tested form may be a part): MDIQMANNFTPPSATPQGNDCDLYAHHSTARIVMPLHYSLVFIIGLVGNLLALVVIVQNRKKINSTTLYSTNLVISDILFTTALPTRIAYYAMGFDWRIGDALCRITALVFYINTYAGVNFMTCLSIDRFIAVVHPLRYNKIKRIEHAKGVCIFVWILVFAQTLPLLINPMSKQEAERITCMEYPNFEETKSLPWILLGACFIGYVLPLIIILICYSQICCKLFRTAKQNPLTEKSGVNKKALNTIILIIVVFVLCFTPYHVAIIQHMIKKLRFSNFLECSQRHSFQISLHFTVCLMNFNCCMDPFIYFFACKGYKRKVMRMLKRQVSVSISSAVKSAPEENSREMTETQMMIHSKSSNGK
# CXCR6 inh: CXCR6 receptor inhibitors, primary screen, cell-based, beta-arrestin, luminescence, CHO-K1 PathHunter, 1536-well; C-X-C chemokine receptor type 6 (Homo sapiens), O00574; inhibition, % at 20 µM; actives 0.36% (n = 360,000); AID 602244, 2012; in the data active = inhibition above about 34%, passing the limit was not always enough;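 also: antagonist mode with CXCL16 agonist at 10 nM final; 0% = 10 nM CXCL16 with DMSO and 100% = unstimulated wells without agonist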
# Target sequence (O00574 whole entry, looked up): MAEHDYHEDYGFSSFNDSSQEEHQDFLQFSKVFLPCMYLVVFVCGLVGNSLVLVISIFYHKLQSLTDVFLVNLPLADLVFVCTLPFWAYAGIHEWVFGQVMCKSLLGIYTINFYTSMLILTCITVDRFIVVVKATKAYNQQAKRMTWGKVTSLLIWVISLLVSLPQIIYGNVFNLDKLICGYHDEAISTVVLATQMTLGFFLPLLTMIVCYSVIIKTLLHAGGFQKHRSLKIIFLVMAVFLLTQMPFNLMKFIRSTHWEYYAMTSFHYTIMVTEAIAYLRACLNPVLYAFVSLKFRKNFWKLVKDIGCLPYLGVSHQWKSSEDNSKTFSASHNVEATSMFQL
# CCR6 antag: CCR6 receptor antagonists, primary screen, cell-based, CHO-K1, luminescence, beta-arrestin, uHTS | C-C chemokine receptor type 6 (Homo sapiens), P51684 | CHO-K1 CCR6 PathHunter beta-arrestin, CCL20-stimulated | inhibition, % at 20 µM | actives 0.49% (n = 340,000) | AID 493098, 2011;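 active = compounds whose inhibition of the agonist-driven luminescence signal at 20 µM reaches about 50%, limit read from the data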;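 also: cells stimulated with CCL20 at 14 nM final; plate controls were DMSO with CCL20 for no effect and DMSO without agonist for full effect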
# APJ ag: agonists of human apelin receptor APJ, primary screen, CHO-K1 cells, PathHunter beta-arrestin, luminescence; activation, % at 20 µM; P35414; actives 0.11% (n = 330,000); 0% DMSO wells, 100% apelin;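 active = activation more than six SD over the plate average, tested at 20 µM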;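 also: 0% = DMSO alone and 100% = apelin-13 at 10 nM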
#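 Material: CHO-K1 APJ beta-arrestin complementation cell line; Input: cell density 1000 per well; Incubation: compound stimulation 90 min at 25 °C, detection 60 min; Signal: luminescence from split beta-galactosidase complementation, Galacton Star/Emerald II substrate; Controls: DMSO-only wells as negative, 10 nM Apelin-13 as positive control.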
# APJ antag confirm: APJ antagonists blocking beta-arrestin recruitment, confirmation, cell-based, luminescence, single concentration, uHTS hits; shares compounds with APJ antagonist; actives 66% (n = 950); inhibition, % at 20 µM; antagonist mode; AID 2766, 2010; in the data active = inhibition above about 50%
# CXCR6 antag conf: CXCR6 receptor antagonists, confirmation, cell-based, single concentration, beta-arrestin, luminescence. shares compounds with CXCR6 inh. CHO-K1 CXCR6 PathHunter beta-arrestin. inhibition, % at 20 µM. actives 65% (n = 700);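 active = mean inhibition over four retests above 40%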;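 also: receptor stimulated with 10 nM CXCL16 agonist; beta-galactosidase fragment complementation upon beta-arrestin recruitment to receptor; plate controls were CXCL16 plus DMSO for no effect and DMSO without CXCL16 for full effect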
# EBI2 antag conf: EBI2 antagonist hit retest, beta-arrestin, confirmation, cell-based, single concentration, luminescence, 7a,25-OHC stimulation; shares compounds with EBI2 antag; 7a,25-OHC antagonism; inhibition, % at 5 µM; actives 29% (n = 2,400);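 active = inhibition of at least 50%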
# EBI2 ag: EBI2 agonist activity of antagonist hits, confirmation, counter-screen for EBI2 antagonist project, cell-based, single concentration, agonist mode, luminescence | shares compounds with EBI2 antag | EBI2-expressing cells, 60 min; 0% vehicle, 100% 7α,25-dihydroxycholesterol control | activation, % at 5 µM | 2,400 tested, under 10 active | AID 652000, 2013;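 active = activation of at least 50%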
# bGal cs: E. coli beta-galactosidase enzyme inhibition, confirmation, counter-screen for EBI2 antagonist project, biochemical, luminescence, single concentration; shares compounds with EBI2 antag; purified beta-galactosidase, luminescent Galacton Star, 15 min; inhibition, % at 5 µM; actives 1% (n = 2,400); AID 652176, 2013;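 active = replicate-average signal at least 3 plate SD below neutral wells, shown as high inhibition, flagging enzyme-inhibiting false positives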;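 also: 0% = DMSO wells with enzyme and 100% = wells lacking enzyme; higher means stronger loss of beta-gal luminescence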
# * hit, by the source's call; nt = not tested or not shown.
SMILES,APJ antagonist,hiPSC survival,EBI2 antag,CXCR6 inh,CCR6 antag,APJ ag,CXCR6 antag conf,others
CCCCC(=O)NC(=S)Nc1ccccc1C(=O)Nc1ccccc1,26.6,-2.7,15.0,50.6*,54.2*,-4.9,54.5*,
CC(=O)OCCCNc1cc(Sc2ccc(C)cc2)c2nonc2c1[N+](=O)[O-],71.0*,-2.6,85.3*,70.7*,70.1*,-7.7,nt,APJ antag confirm=103.2*;EBI2 antag conf=45.4;EBI2 ag=-1.0;bGal cs=1.8
CN(C)S(=O)(=O)c1ccc2c(c1)C(=O)c1cc(S(=O)(=O)N(C)C)ccc1CC2,-5.0,1.1,12.3,1.8,14.4,1.3,nt,
Cc1ccc(C(=O)CNc2ccc(Br)cc2)cc1,84.5*,1.4,73.5*,39.2,56.1*,-16.2,nt,APJ antag confirm=102.4*;EBI2 antag conf=65.7*;EBI2 ag=-3.8;bGal cs=3.7
C=CC[C@@H](CC(=O)N(CCO)Cc1ccccc1)C(=O)N[C@H](COC(=O)[C@@H](CC=C)CC(=O)OC(C)(C)C)C(C)(C)C,13.6,-3.6,-5.5,11.9,-1.1,-7.9,nt,
C/C(=N\NC(=O)COc1ccccc1-c1ccccc1)c1ccccn1,61.7*,-0.7,62.0*,66.4*,89.2*,-9.9,102.3*,APJ antag confirm=88.2*;EBI2 antag conf=71.4*;EBI2 ag=-1.5;bGal cs=5.4
Cc1cnc(C(=O)Nc2cccc3cccnc23)cn1,nt,-0.7,12.3,51.4*,56.0*,nt,40.0,
CCOC(=O)c1cc([N+](=O)[O-])c([N+](=O)[O-])cc1NC(C)=O,nt,-3.0,12.5,67.4*,nt,nt,63.9*,
O=C(NCc1cccnc1)/C(=C\c1ccc(-c2cccc(Cl)c2)o1)S(=O)(=O)c1ccccc1,nt,-2.8,42.5*,33.4*,37.8,nt,40.6*,
CC(OC(=O)c1nc(-c2ccccc2)n(-c2ccccc2)n1)C(=O)Nc1cc(Cl)cc(Cl)c1 (stereo not drawn),1.2,0.2,2.9,47.1*,8.8,-1.2,13.4,
Nc1ccccc1C#CC(=O)c1ccccc1,7.4,-0.1,-10.0,40.4*,20.8,-1.5,59.3*,
COc1ccc(S(=O)(=O)Nc2c(O)ccc3ccccc23)cc1OC,-18.5,0.7,-2.6,-9.8,-2.9,6.1,nt,
O=S(=O)(Nc1ccc(N=Nc2ccccc2)cc1)c1ccccc1,25.6,2.5,-0.2,26.0,36.7,-4.6,nt,
O=c1[nH]c(SCc2ccc(Cl)cc2)nc2ccccc12,19.4,-0.6,-3.1,82.5*,-9.1,-2.5,15.0,
Cc1cc(NS(=O)(=O)c2ccc(NC(=O)c3ccc(Cl)cc3Cl)cc2)no1,-0.5,-0.5,1.7,-3.7,1.9,3.8,nt,
Nc1nnc(SCC(=O)OCC(=O)c2ccccc2Br)s1,4.2,0.3,-4.3,48.9*,13.3,-0.4,9.1,
Cc1ccccc1C(=O)N1CCC(C(=O)N2CCN(c3ncccn3)CC2)CC1,-6.6,3.9,-1.6,0.6,-5.1,-3.7,nt,
CCOC(=O)C1C(C)N=C2SCC(=O)N2C1c1cccc(Br)c1 (stereo not drawn),41.1*,-0.9,38.0*,-2.2,22.7,-6.4,nt,APJ antag confirm=32.9;EBI2 antag conf=-5.8;EBI2 ag=-0.6;bGal cs=-11.3
CCCn1c(Nc2nc3ccccc3n2C)nc2ccccc21,7.6,-1.1,-9.7,69.9*,84.1*,2.1,5.3,
O=S(=O)(Nc1cccnc1)c1cccc(C(F)(F)F)c1,-9.1,-2.2,5.5,0.4,0.2,-1.8,nt,
CCc1nc2c(OCCC3CCCCC3)cccn2c1N(C)C(=O)c1cccs1,nt,2.7,28.6,47.1*,nt,nt,38.5,
COc1ccc(/C=N/Nc2ccccc2)cc1Cn1nc(C)c([N+](=O)[O-])c1C,7.9,3.6,13.3,51.3*,36.5,-4.0,12.6,
NC(=S)NN=C1Cc2cccc3cccc1c23,nt,-1.0,2.6,6.7,4.8,nt,nt,
Cc1ccc(/C=C/C(=O)N2CC(C)CC(C)C2)o1 (stereo not drawn),29.1,-1.6,3.6,76.3*,27.3,-1.2,6.2,
O=C(CCN1CCN(C(c2ccccc2)c2ccccc2)CC1)N/N=C/c1ccc(O)cc1,-4.8,-0.6,32.0,1.9,28.2,0.3,nt,
SMILES,APJ antagonist,hiPSC survival,EBI2 antag,CXCR6 inh,CCR6 antag,APJ ag,CXCR6 antag conf,others
Cc1c(NS(=O)(=O)c2cc(C(=O)OCC(=O)c3ccccc3F)ccc2Cl)c(=O)n(-c2ccccc2)n1C,nt,-0.4,-8.8,0.2,nt,nt,nt,
Cn1c(O)c(N=Nc2ccccc2)c2ccccc21,3.3,-0.2,2.6,-0.3,9.8,-4.6,nt,
COc1ccccc1NC(=O)C(CC(C)C)NC(=O)C1CCCCC1 (stereo not drawn),16.0,1.5,-6.4,-10.1,0.9,-6.3,nt,
COc1ccc(CN(C)C(=O)c2ccc(NS(=O)(=O)c3ccc4[nH]c(=O)[nH]c4c3)cc2)c(OC)c1OC,-9.2,3.5,-7.5,3.7,5.2,-1.0,nt,
CC(=O)c1cccc(NC(=O)c2ccc(OC3CSC3)cc2)c1,10.9,-2.4,13.0,-4.4,0.0,-2.2,nt,
O=C(NCc1ccco1)c1nc2ccccc2s1,4.8,-2.1,-8.1,40.7*,6.0,-4.2,11.1,
CCOc1ccc(CNc2ccc(N3CCN(Cc4ccccc4)CC3)cc2)cc1,-20.6,2.9,5.2,101.5*,14.8,8.1,10.6,
CC1=C(CO)C(=O)OC([C@@H](C)C2CC[C@H]3C4C[C@H]5O[C@]56[C@@H](O)C=CC(=O)[C@]6(C)C4CC[C@]23C)C1 (stereo partly drawn),nt,-1.4,54.9*,43.9*,41.1,nt,48.5*,

# Bioassay records as filed in PubChem.
